Assay [1] addresses Glutamate NMDA receptor; Grin1/Grin2a (Rattus norvegicus) (UniProt P35439+Q00959). Description: Negative allosteric modulation of recombinant rat GluN1/GluN2A expressed in Xenopus laevis oocytes assessed as residual glutamate/glycine-induced current response at 30 uM at -40 mV holding potential by two-electrode voltage clamp method relative to glutamate/glycine. (In general: Two-electrode voltage clamp holds a large cell at a set potential and records current.)

Assay [2] is filed under the species Rattus norvegicus. Description: Negative allosteric modulation of rat GABAA rho expressed in Xenopus laevis oocytes assessed as inhibition of GABA-induced current response at 30 uM at -40 mV holding potential by two-electrode voltage clamp method relative to GABA alone. Type of assay: cell-based. An outline of the steps: (§1)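 Oocyte two-electrode voltage clamp at -40 mV holding. Test compound co-applied with agonist; response given as percent of the mean of control and recovery currents to agonist alone. Agonists: 100 µM glutamate (AMPA, kainate), 100 µM GABA (GABA receptors), 100 µM glycine (glycine receptor), 100 µM serotonin (5-HT3A), 9 µM ATP (P2X), 1 µM acetylcholine (nicotinic).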

Assay [3] concerns the target Ionotropic glutamate receptor NMDA 1/2D (Rattus norvegicus) (UniProt P35439+Q62645). Description: Potency index, ratio of NP11999 IC50 to test compound IC50 for negative allosteric modulation of recombinant rat GluN1/GluN2D expressed in Xenopus laevis oocytes assessed as inhibition of glutamate/glycine-induced current response. In kind it is cell-based.
Assay [4] addresses P2X receptor (Homo sapiens) (UniProt P51575+Q99571+Q9UBL9+O15547+P56373+Q99572+Q93086). Description: Negative allosteric modulation of human P2X expressed in Xenopus laevis oocytes assessed as inhibition of ATP-induced current response at 30 uM at -40 mV holding potential by two-electrode voltage clamp method relative to ATP alone. In kind it is cell-based. The method in brief: as §1

Assay [5] addresses Glutamate NMDA receptor; Grin1/Grin2c (Rattus norvegicus) (UniProt P35439+Q00961). Description: Negative allosteric modulation of recombinant rat GluN1/GluN2C expressed in Xenopus laevis oocytes assessed as inhibition of glutamate/glycine-induced current response at saturated concentration at -40 mV holding potential by two-electrode voltage clamp method relative to glutamate/glycine. In kind it is cell-based. An outline of the steps: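 Hill fit of the composite concentration-response curve in oocytes, with agonist 100 µM glutamate plus 30 µM glycine. Residual response in saturating compound is either fixed at 0 or fitted. 8-16 oocytes from 2-3 frogs.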

Assay [6] has as its target CHRNA1/CHRNB1/CHRNG/CHRND (Rattus norvegicus) (UniProt P25109+P25108+P25110+P18916). Briefly: Negative allosteric modulation of rat alpha1betagammadelta nACHR expressed in Xenopus laevis oocytes assessed as inhibition of acetylcholine-induced current response at 30 uM at -40 mV holding potential by two-electrode voltage clamp method relative to acetylcholine alone. Type of assay: cell-based. An outline of the steps: as §1

Assay [7] addresses Glutamate receptor 1 (Rattus norvegicus) (UniProt P19490). Description: Negative allosteric modulation of recombinant rat GluA1 expressed in Xenopus laevis oocytes assessed as inhibition of glutamate-induced current response at 30 uM at -40 mV holding potential by two-electrode voltage clamp method relative to glutamate alone. In kind it is cell-based. An outline of the steps:
as §1

The species entered for assay [8] is Homo sapiens. Briefly: Negative allosteric modulation of human GluA2 R607Q mutant expressed in Xenopus laevis oocytes assessed as inhibition of glutamate-induced current response at 30 uM at -40 mV holding potential by two-electrode voltage clamp method relative to glutamate alone. In kind it is cell-based. The method in brief: as §1
Assay [9] is filed under the species Rattus norvegicus. Briefly: Negative allosteric modulation of rat GABAA alpha1beta2gamma2S expressed in Xenopus laevis oocytes assessed as inhibition of GABA-induced current response at 30 uM at -40 mV holding potential by two-electrode voltage clamp method relative to GABA alone. In kind it is cell-based. The method in brief:
as §1

Bounds are passed on as bounds.

Sequence of Glutamate receptor 1 (Rattus norvegicus) (P19490 whole entry): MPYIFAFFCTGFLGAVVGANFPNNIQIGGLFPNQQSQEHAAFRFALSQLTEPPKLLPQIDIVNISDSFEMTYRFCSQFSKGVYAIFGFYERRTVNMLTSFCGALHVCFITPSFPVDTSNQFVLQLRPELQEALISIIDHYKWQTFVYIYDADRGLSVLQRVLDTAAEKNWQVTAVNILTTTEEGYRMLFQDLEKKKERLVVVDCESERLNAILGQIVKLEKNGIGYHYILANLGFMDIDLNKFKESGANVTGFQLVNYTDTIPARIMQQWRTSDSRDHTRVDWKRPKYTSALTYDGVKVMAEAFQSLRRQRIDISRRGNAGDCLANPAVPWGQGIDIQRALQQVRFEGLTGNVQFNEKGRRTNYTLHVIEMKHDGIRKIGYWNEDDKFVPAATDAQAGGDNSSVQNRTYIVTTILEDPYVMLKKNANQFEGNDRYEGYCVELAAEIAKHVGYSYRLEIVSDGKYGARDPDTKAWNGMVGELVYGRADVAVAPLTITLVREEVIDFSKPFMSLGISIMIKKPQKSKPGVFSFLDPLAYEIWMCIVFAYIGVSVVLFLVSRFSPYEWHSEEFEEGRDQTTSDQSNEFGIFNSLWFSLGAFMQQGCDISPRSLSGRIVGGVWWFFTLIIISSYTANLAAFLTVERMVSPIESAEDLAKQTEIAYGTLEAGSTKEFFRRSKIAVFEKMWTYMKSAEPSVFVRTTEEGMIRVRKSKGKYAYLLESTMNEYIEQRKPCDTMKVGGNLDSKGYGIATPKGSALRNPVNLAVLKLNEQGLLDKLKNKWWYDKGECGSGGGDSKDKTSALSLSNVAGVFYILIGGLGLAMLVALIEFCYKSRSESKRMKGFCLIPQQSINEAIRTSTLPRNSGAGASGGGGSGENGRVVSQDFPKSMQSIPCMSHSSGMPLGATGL

By inhibition is commonly meant the percentage by which the read-out fell short of the control. `CCN(CC)C(=O)Oc1ccc(C(=O)Nc2cccc(CCNS(=O)(=O)c3ccccc3)c2)cc1`: in assay [1], the residual activity was 85%. The inhibition was found to be 98% in assay [2]; 80% in assay [4]; 0% in assay [5]; 27% in [6]; 79% in assay [7]; 95% in [8]. Further, in assay [9], the inhibition came out at 90%. Also, the Ratio IC50 in assay [3] was less than 6.
